Here are results for 4 compounds from ChEMBL document CHEMBL3414548, “Luotonin-A based quinazolinones cause apoptosis and senescence via HDAC inhibition and activation of tumor suppressor proteins in HeLa cells” (Eur J Med Chem, 2015).

Test [1] concerns HeLa. In words: Upregulation of p21 mRNA expression in human HeLa cells at 4 uM after 48 hrs by RT-PCR analysis. Type of test: functional, cell-based. The method, boiled down:
(§1)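 HeLa cells were treated at 4 μM for 48 h before RNA isolation. cDNA was amplified by RT-PCR with gene-specific primers, using GAPDH as loading control. Products were run on 1% agarose gel with ethidium bromide, and band intensity was quantified by densitometry.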

Test [2] relates to HeLa. In words: Downregulation of HDAC-2 mRNA expression in human HeLa cells at 4 uM after 48 hrs by RT-PCR analysis. Format: functional, cell-based. A digest of the protocol: as §1
Test [3] concerns HeLa. In words: Downregulation of HDAC-5 mRNA expression in human HeLa cells at 4 uM after 48 hrs by RT-PCR analysis. Type of test: functional, cell-based. A digest of the protocol: as §1
Test [4] concerns HeLa. The test can be described thus: Induction of human p16 promoter activity transfected in human HeLa cells at 4 uM after 48 hrs by luciferase-based luminescence assay. Type of test: cell-based. A digest of the protocol: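 A 1.4 kb human p16 promoter in pGL3-basic luciferase vector was co-transfected into HeLa with a β-gal plasmid. Cells were then treated at 4 μM for 48 h. Lysate luciferase luminescence was normalized to β-galactosidase as internal control.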

Test [5] concerns HeLa. In words: Change in HDAC-7 mRNA expression in human HeLa cells at 4 uM after 48 hrs by RT-PCR analysis. Type of test: functional, cell-based. The method, boiled down: as §1
Test [6] relates to HeLa. The test can be described thus: Downregulation of EZH2 mRNA expression in human HeLa cells at 4 uM after 48 hrs by RT-PCR analysis. Format: functional, cell-based. A digest of the protocol:
as §1

In test [7] the test system is HeLa. In words: Downregulation of HDAC-1 mRNA expression in human HeLa cells at 4 uM after 48 hrs by RT-PCR analysis. Type of test: functional, cell-based. The method, boiled down: as §1
Test [8] relates to HeLa. The test can be described thus: Change in HDAC-6 mRNA expression in human HeLa cells at 4 uM after 48 hrs by RT-PCR analysis. Format: functional, cell-based. The method, boiled down:
as §1

The subject of test [9] is HeLa. The test can be described thus: Upregulation of p53 mRNA expression in human HeLa cells at 4 uM after 48 hrs by RT-PCR analysis. Type of test: functional, cell-based. The method, boiled down: as §1
Test [10] relates to HeLa. In words: Induction of senescence in human HeLa cells at 4 uM after 72 hrs by X-gal staining-based beta-galactosidase assay. Format: functional, cell-based. The method, boiled down: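 HeLa cells in chamber slides were treated at 4 μM for 72 h. They were fixed in 3% paraformaldehyde and then in methanol at 4 °C. Staining used X-gal in sodium phosphate buffer with ferro/ferricyanide, 1 mM MgCl₂ and citric acid for 24 h. Senescent cells were scored by microscopy as enlarged, flattened and blue.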

Test [11] deals with HeLa. The test can be described thus: Cell cycle arrest in human HeLa cells assessed as accumulation at G0 phase at 8 uM after 48 hrs by propidium iodide staining-based flow cytometric analysis (reference value: 3%). Format: functional. (A flow cytometer gives signals particle by particle.)
Test [12] deals with HeLa. In words: Cell cycle arrest in human HeLa cells assessed as accumulation at G1 phase at 8 uM after 48 hrs by propidium iodide staining-based flow cytometric analysis (reference value: 68%). Type of test: functional.
Test [13] in a line: Cytotoxicity against HEK cells after 72 hrs by MTT assay. Type of test: cell-based. The note with it: Homo sapiens, HEK293, 72 h. The method, boiled down:
(§2)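 Cells were seeded at 1×10⁴ per well and preincubated 18 h at 37 °C, 5% CO₂. They were then exposed to 1–256 μM for 72 h with DMSO ≤0.25%. MTT was added for 2 h and formazan was solubilized in extraction buffer before reading OD at 570 nm. IC50 is mean ± SD of three independent experiments. HEK is the normal-cell line; cancer lines were grown in DMEM with 10% serum.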
(Formazan colour is commonly taken as a measure of viable cells.)

Test [14] relates to HeLa. The test can be described thus: Selectivity index, ratio of IC50 for HEK cells to IC50 for human HeLa cells. Type of test: functional. A digest of the protocol:
(§3)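 Selectivity index is IC50 in normal HEK cells divided by IC50 in the cancer cell line.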

A further test relates to MCF7. In words: Cytotoxicity against human MCF7 cells after 72 hrs by MTT assay. Format: functional, cell-based. The note with it: MCF7, 72 h. The method, boiled down: as §2
Test [15] deals with HeLa. In words: Cell cycle arrest in human HeLa cells assessed as accumulation at S phase at 4 uM after 48 hrs by propidium iodide staining-based flow cytometric analysis (reference value: 7%). Type of test: functional.
For test [16], the system named is HEK293. The test can be described thus: Selectivity index, ratio of IC50 for HEK cells to IC50 for human K562 cells. Type of test: functional. A digest of the protocol:
as §3

A further test concerns K562. In words: Cytotoxicity against human K562 cells after 72 hrs by MTT assay. Type of test: functional, cell-based. The note with it: K562, 72 h. The method, boiled down: as §2
The subject of test [17] is HeLa. The test can be described thus: Cell cycle arrest in human HeLa cells assessed as accumulation at G0/G1 phase at 4 uM after 48 hrs by propidium iodide staining-based flow cytometric analysis (reference value: 62%). Format: functional.
For test [18], the system named is HeLa. The test can be described thus: Cell cycle arrest in human HeLa cells assessed as accumulation at G2/M phase at 4 uM after 48 hrs by propidium iodide staining-based flow cytometric analysis (reference value: 19%).
Test [19] relates to HeLa. The test can be described thus: Cell cycle arrest in human HeLa cells assessed as accumulation at G2/M phase at 4 uM after 48 hrs by propidium iodide staining-based flow cytometric analysis (reference value: 31%). Type of test: functional.
In test [20] the test system is HEK293. In words: Selectivity index, ratio of IC50 for HEK cells to IC50 for human MCF7 cells. Format: functional. A digest of the protocol: as §3
In test [21] the test system is HeLa. In words: Cell cycle arrest in human HeLa cells assessed as accumulation at S phase at 8 uM after 48 hrs by propidium iodide staining-based flow cytometric analysis (reference value: 10%). Format: functional.
Test [22] addresses Histone deacetylase (HDAC1 and HDAC2) (Homo sapiens, UniProt Q13547+Q92769). In words: Inhibition of HDAC1/2 in human HeLa cells using color de lys as substrate after 30 mins by colorimetric analysis. Type of test: cell-based. The method, boiled down:
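HeLa cells were treated at 4 μM, with TSA as reference. Samples were then incubated 30 min with Color de Lys substrate and HDAC-1/2. Developer yields a yellow product, and absorbance was read at 405 nm.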

For test [23], the system named is HeLa. The test can be described thus: Cytotoxicity against human HeLa cells after 72 hrs by MTT assay. Format: functional, cell-based. A digest of the protocol: as §2

Calls of active or inactive are those of the source. The calls are words filed in the database; no cut-off is given here.

For `COc1cccc2c1C(=O)c1c(O)c3c(c(O)c1C2=O)C[C@@](O)(C(=O)CO)C[C@@H]3O[C@H]1C[C@H](N)[C@H](O)[C@H](C)O1`, the result in the test with HeLa [1], with HeLa [2], in the test on HeLa [3], in the test with HeLa [4], with HeLa [6] and with HeLa [7] was Active. In addition, the result in the test with HeLa [9] and in the test with HeLa [10] was Active. Besides, the result with HeLa [5] and in the test with HeLa [8] was inactive.

In general, IC50 refers to the concentration that inhibits the measured activity by half. The low end stands for inhibition by little substance, the high end for a need for much substance. As for `O=c1c2ccccc2nc2n1Cc1cc3ccccc3nc1-2` [LUOTONIN A], the Activity with HeLa [11] is on record as 5%; with HeLa [12], 72%; in the test with HeLa [15], 5%; with HeLa [17], 75%; in the test with HeLa [18], 17%; in the test with HeLa [19], 20%. Moreover, the Activity in the test with HeLa [21] was found to be 5%. In addition, the result in the test on HeLa [1], with HeLa [2], in the test on HeLa [3], with HeLa [4], with HeLa [6] and in the test on HeLa [7] was Active. For the same compound, the result in the test with HeLa [9] and with HeLa [10] was Active. Moreover, the half-maximal inhibitory concentration (IC50) was 58 µM in test [13]; 9.28 µM in the test with MCF7; 28.8 µM in the test on K562; 6.4 µM in test [22]; 5.94 µM in the test on HeLa [23]. Moreover, the “Ratio IC50” value with HeLa [14] was determined as 9.76; with HEK293 [16], 2.01; with HEK293 [20], 6.25. In addition, the result with HeLa [5] and in the test with HeLa [8] was inactive.

On to `COc1cc2nc(C)n(-c3ccccc3Cn3cc(-c4ccccn4)nn3)c(=O)c2cc1OC`, for which the Activity with HeLa [11] was 5%; in the test with HeLa [12] it was 69%; in the test with HeLa [15], 7%; in the test on HeLa [17], 72%; in the test on HeLa [18] it was 19%; in the test with HeLa [19], 22%. In addition, the Activity with HeLa [21] came out at 7%. Further, the IC50 in test [13] amounted to 252 µM; with MCF7, 18.6 µM; in the test on K562, 20.8 µM; in the test with HeLa [23] it was 10.6 µM. Besides, the “Ratio IC50” value in the test with HeLa [14] was determined as 23.84; in the test with HEK293 [16], 12.11; in the test with HEK293 [20], 13.54.

For `Cc1nc2ccccc2c(=O)n1-c1ccccc1Cn1cc(-c2ccccc2)nn1`, the Activity in the test on HeLa [11] is 7%; in the test with HeLa [12] it was 72%; with HeLa [15], 6%; with HeLa [17], 76%; in the test on HeLa [18], 15%; with HeLa [19] it was 18%. Further, in the test on HeLa [21], the Activity was found to be 6%. The result with HeLa [1], with HeLa [2], with HeLa [3], in the test with HeLa [4], in the test with HeLa [6] and in the test with HeLa [7] was Active. Moreover, the result in the test with HeLa [9] and in the test on HeLa [10] was Active. The half-inhibitory concentration (IC50) in [13] was 256 µM; in the test on MCF7 it was 8 µM; with K562, 20.2 µM; in [22], 2.96 µM; with HeLa [23], 5.94 µM. The figures for the “Ratio IC50” value in the test on HeLa [14], in the test with HEK293 [16] and in the test on HEK293 [20] were 43.09, 12.69 and 32, respectively. In addition, the outcome in the test on HeLa [5] and in the test on HeLa [8] was inactive.
